Reference: ChEMBL document CHEMBL1135891, “Development of long-acting dopamine transporter ligands as potential cocaine-abuse therapeutic agents: chiral hydroxyl-containing derivatives of 1-[2-[bis(4-fluorophenyl)methoxy]ethyl]-4-(3-phenylpropyl)piperazine and 1-[2-(diphenylmethoxy)ethyl]-4-(3-phenylpropyl)piperazine” (J Med Chem, 2002)

How the values were obtained:
[1] = biological target: Sodium-dependent serotonin transporter (Rattus norvegicus, UniProt P31652); assay: Binding affinity for serotonin transporter
Chain of Sodium-dependent serotonin transporter (P31652 whole entry): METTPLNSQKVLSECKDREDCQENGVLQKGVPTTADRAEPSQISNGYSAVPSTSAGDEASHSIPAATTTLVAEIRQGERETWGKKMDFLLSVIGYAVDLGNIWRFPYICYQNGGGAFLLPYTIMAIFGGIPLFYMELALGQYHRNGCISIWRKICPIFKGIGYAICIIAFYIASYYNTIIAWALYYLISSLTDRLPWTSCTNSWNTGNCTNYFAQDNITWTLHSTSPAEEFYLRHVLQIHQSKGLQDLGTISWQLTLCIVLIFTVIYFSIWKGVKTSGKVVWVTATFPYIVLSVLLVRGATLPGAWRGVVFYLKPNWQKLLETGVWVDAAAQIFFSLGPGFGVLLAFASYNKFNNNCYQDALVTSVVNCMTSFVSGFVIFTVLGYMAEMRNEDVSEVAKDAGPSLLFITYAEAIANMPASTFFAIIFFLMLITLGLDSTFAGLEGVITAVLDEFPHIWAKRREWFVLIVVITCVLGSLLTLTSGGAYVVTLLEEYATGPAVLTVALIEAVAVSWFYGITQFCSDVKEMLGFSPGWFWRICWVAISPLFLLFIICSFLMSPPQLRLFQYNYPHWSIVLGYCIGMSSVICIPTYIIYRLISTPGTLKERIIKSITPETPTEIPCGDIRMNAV
How it was run: (§1)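 [125I]RTI-55 competition binding. Drugs and blockers in 55.2 mM sodium phosphate buffer pH 7.4 with 1 mg/mL BSA. Radioligand in the same buffer with chymostatin, leupeptin, EDTA and EGTA. Triplicate incubation for 18–24 h at 4 °C to equilibrium. Filtered over GF/B filters presoaked in 2% polyethylenimine, washed with ice-cold Tris-HCl/NaCl pH 7.4. Ki derived.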

[2] = biological target: Sodium-dependent dopamine transporter (Rattus norvegicus, UniProt P23977); assay: Binding affinity for dopamine transporter; how it was run: as §1
Chain of Sodium-dependent dopamine transporter (P23977 whole entry): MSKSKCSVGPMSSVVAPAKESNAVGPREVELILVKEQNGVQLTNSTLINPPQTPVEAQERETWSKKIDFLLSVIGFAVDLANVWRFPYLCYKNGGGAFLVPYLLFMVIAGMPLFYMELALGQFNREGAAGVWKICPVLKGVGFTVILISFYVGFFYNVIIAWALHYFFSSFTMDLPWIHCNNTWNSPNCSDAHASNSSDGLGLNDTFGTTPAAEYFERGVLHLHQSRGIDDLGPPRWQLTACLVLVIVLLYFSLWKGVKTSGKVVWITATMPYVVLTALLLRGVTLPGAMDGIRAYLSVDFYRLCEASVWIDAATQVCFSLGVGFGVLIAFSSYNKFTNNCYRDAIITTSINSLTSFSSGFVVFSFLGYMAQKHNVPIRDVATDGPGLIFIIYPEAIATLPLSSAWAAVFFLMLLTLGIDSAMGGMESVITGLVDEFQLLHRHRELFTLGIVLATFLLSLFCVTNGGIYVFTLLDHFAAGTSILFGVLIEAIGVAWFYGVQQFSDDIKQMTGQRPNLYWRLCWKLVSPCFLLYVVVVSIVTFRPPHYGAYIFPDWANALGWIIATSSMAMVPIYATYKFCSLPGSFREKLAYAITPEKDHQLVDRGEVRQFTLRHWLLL

[3] = biological target: Monoamine transporters; serotonin & dopamine (Rattus norvegicus) (UniProt P31652+P23977); assay: Selectivity ratio for serotonin transporter to dopamine transporter; type: protein assay
Chain of Monoamine transporters; serotonin & dopamine (Rattus norvegicus) (P23977 whole entry, looked up): as the sequence (P23977 whole entry) above
Chain of Monoamine transporters; serotonin & dopamine (Rattus norvegicus) (P31652 whole entry, looked up): as the sequence (P31652 whole entry) above

Rattus norvegicus = assay: Dopamine (DA) reuptake inhibition properties of in vivo extracellular dopamine (ECDA) levels in rat nucleus accumbens microdialysis assay, at […]; type: functional
How it was run: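 Male Sprague–Dawley rats (300–450 g), conscious and freely moving, with jugular catheters and nucleus accumbens probes (2 mm exchange surface). Single iv doses (as salt) of drug or saline vehicle given after three baseline samples. Dialysate taken every 20 min for 2 h, DA by microbore HPLC-EC. Values are pg/5 µL, mean ± SEM, n = 4–5 rats/group. Repeated-measures ANOVA.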

Structure (SMILES) | Ki [1] [nM] | Ki [2] [nM] | Ratio [3] | DA level (Rattus norvegicus) [pg 5ul-1]
O[C@H](CN1CCN(CCOC(c2ccc(F)cc2)c2ccc(F)cc2)CC1)c1ccccc1 | 77 | 11 | 7 | –
OCC(c1ccccc1)N1CCN(CCOC(c2ccc(F)cc2)c2ccc(F)cc2)CC1 (racemic) | 2500 | 48 | 52 | –
O[C@@H](CN1CCN(CCOC(c2ccc(F)cc2)c2ccc(F)cc2)CC1)c1ccccc1 | 13 | 26 | 0.5 | –
Fc1ccc(C(OCCN2CCN(CCc3ccccc3)CC2)c2ccc(F)cc2)cc1 | 36 | 8 | 5 | –
O[C@H](CN1CCN(CCOC(c2ccccc2)c2ccccc2)CC1)c1ccccc1 | 1400 | 30 | 47 | –
OC(Cc1ccccc1)CN1CCN(CCOC(c2ccc(F)cc2)c2ccc(F)cc2)CC1 (racemic) | 120 | 2.3 | 52 | –
O[C@@H](Cc1ccccc1)CN1CCN(CCOC(c2ccccc2)c2ccccc2)CC1 | 2160 | 2.3 | 939 | –
OCC(c1ccccc1)N1CCN(CCOC(c2ccccc2)c2ccccc2)CC1 (racemic) | 3800 | 120 | 32 | –
O[C@H](Cc1ccccc1)CN1CCN(CCOC(c2ccccc2)c2ccccc2)CC1 | 1800 | 25 | 72 | –
O[C@@H](CN1CCN(CCOC(c2ccccc2)c2ccccc2)CC1)c1ccccc1 | 330 | 170 | 2 | –
O[C@@H](Cc1ccccc1)CN1CCN(CCOC(c2ccc(F)cc2)c2ccc(F)cc2)CC1 | 230 | 0.75 | 307 | 1.73
O[C@H](Cc1ccccc1)CN1CCN(CCOC(c2ccc(F)cc2)c2ccc(F)cc2)CC1 | 160 | 12 | 13 | 1.73
